According to ChEMBL document CHEMBL2375292, “Biaryl tetrazolyl ureas as inhibitors of endocannabinoid metabolism: modulation at the N-portion and distal phenyl ring” (Eur J Med Chem, 2013):

Legend:
[1] = target: T1, Transient receptor potential cation channel subfamily A member 1 (Rattus norvegicus, UniProt Q6RI86); experiment: Agonist activity at rat TRPA1 receptor expressed in HEK293 cells assessed as increase in intracellular Ca2+ concentration by spectrofluorimetric analysis; format: cell-based
T1 sequence (Q6RI86 whole entry): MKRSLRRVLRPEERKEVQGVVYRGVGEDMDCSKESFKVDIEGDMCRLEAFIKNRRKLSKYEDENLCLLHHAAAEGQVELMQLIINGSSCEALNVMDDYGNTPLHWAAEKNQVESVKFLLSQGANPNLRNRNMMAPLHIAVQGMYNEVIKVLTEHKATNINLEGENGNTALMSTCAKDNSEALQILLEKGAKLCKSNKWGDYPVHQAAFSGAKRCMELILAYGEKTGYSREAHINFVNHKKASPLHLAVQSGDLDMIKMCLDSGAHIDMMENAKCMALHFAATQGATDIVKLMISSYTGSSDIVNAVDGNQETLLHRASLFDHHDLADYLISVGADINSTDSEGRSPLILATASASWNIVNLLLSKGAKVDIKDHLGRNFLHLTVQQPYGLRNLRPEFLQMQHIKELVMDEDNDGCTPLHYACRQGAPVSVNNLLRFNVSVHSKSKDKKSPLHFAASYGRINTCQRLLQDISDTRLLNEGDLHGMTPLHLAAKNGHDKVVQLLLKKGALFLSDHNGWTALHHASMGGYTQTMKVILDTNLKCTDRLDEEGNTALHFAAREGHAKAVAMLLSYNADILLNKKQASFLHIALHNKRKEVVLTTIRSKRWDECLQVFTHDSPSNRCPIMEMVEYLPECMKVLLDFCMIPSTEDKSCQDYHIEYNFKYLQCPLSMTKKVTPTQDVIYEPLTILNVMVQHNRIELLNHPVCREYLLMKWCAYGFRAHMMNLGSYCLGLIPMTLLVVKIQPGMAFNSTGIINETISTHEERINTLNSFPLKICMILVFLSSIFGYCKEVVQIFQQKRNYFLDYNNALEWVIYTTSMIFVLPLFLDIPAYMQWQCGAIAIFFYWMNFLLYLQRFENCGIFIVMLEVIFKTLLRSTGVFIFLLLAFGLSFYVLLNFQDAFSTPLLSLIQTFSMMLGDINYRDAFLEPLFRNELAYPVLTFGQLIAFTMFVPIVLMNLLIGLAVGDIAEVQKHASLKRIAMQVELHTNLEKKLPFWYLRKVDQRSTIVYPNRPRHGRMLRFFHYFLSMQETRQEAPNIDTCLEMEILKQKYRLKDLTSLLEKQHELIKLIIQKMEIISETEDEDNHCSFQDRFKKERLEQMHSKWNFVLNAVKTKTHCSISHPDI
Summary of the method: (§1)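 HEK293 cells stably transfected with human TRPV1 or rat TRPA1 cDNA (pcDNA3, G-418 selection) were loaded 1 h at room temperature with Fluo-4-AM, washed and suspended in Tyrode's buffer pH 7.4. [Ca²⁺]i was read by stirred-cuvette spectrofluorimetry before and after adding test compound at various concentrations. Signal from untransfected cells was subtracted. Efficacy was taken as percent of ionomycin (4 µM) for TRPV1 and percent of allyl isothiocyanate (100 µM) for TRPA1; EC50 was also derived.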

[2] = target: Transient receptor potential cation channel subfamily A member 1 (Rattus norvegicus) (UniProt Q6RI86); experiment: Agonist activity at rat TRPA1 receptor expressed in HEK293 cells assessed as increase in intracellular Ca2+ concentration by spectrofluorimetric analysis relative to allyl isothiocyanate; format: cell-based; summary of the method: as §1
Transient receptor potential cation channel subfamily A member 1 (Rattus norvegicus), sequence (Q6RI86 whole entry): as above

[3] = target: T2, Transient receptor potential cation channel subfamily V member 1 (Homo sapiens, UniProt Q8NER1); experiment: Antagonist activity at human TRPV1 receptor expressed in HEK293 cells assessed as inhibition of capsaicin-induced intracellular Ca2+ elevation incubated for 5 mins prior to capsaicin-stimulation by spectrofluorimetric analysis; format: cell-based
T2 sequence (Q8NER1 whole entry): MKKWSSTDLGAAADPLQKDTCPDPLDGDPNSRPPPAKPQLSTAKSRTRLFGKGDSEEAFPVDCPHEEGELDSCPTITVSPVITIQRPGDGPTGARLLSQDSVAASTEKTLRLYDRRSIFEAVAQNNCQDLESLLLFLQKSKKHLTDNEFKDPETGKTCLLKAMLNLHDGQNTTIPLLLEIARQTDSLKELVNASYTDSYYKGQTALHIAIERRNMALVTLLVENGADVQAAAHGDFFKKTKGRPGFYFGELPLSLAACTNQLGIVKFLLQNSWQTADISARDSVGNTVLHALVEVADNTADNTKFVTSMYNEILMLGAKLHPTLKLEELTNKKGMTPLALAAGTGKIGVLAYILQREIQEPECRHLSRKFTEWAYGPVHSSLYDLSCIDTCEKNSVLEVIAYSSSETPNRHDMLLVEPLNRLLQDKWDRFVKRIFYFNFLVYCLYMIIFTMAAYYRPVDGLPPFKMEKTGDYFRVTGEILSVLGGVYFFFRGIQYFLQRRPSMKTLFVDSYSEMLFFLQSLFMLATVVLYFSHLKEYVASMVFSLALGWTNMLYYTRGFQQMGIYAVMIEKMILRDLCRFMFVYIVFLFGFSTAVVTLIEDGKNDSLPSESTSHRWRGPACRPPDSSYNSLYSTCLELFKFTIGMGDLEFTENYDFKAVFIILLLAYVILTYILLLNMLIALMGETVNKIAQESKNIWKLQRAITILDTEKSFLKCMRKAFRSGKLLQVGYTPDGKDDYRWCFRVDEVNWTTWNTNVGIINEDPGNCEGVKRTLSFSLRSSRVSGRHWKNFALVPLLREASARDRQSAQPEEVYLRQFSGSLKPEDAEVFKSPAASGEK
Summary of the method: (§2)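 Fluo-4-loaded HEK293 cells stably expressing human TRPV1 or rat TRPA1, in Tyrode's buffer pH 7.4, received test compound in the cuvette 5 min before agonist: capsaicin 0.1 µM for TRPV1, AITC 100 µM for TRPA1. The [Ca²⁺]i rise with agonist alone was set to 100%. IC50 came from a variable-slope sigmoidal fit. Untransfected-cell signal was subtracted.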

[4] = target: T2, Transient receptor potential cation channel subfamily V member 1; experiment: Agonist activity at human TRPV1 receptor expressed in HEK293 cells assessed as increase in intracellular Ca2+ concentration by spectrofluorimetric analysis relative to ionomycin; format: cell-based; summary of the method: as §1
Monoglyceride lipase = target: T3, Monoglyceride lipase (Homo sapiens, UniProt Q99685); experiment: Inhibition of MAGL (unknown origin) expressed in African green monkey COS7 cell cytosolic fraction assessed as [3H]2-AG hydrolysis to [3H]arachidonic acid after 20 mins by beta counting analysis; parameters: species or system COS-7
T3 sequence (Q99685 whole entry): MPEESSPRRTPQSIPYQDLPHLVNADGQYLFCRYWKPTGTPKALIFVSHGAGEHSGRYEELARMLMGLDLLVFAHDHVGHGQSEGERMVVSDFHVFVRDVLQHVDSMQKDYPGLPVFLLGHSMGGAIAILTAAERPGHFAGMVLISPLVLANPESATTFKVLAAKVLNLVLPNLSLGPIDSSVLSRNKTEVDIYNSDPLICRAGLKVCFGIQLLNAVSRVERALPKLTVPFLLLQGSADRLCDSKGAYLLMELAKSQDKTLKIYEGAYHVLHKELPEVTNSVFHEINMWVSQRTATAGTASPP

[5] = target: T4, Fatty-acid amide hydrolase 1 (Rattus norvegicus, UniProt P97612); experiment: Inhibition of FAAH in rat brain membranes assessed as [14C]AEA hydrolysis to [14C]Ethanolamine after 30 mins by scintillation counting analysis; format: cell membranes
T4 sequence (P97612 whole entry): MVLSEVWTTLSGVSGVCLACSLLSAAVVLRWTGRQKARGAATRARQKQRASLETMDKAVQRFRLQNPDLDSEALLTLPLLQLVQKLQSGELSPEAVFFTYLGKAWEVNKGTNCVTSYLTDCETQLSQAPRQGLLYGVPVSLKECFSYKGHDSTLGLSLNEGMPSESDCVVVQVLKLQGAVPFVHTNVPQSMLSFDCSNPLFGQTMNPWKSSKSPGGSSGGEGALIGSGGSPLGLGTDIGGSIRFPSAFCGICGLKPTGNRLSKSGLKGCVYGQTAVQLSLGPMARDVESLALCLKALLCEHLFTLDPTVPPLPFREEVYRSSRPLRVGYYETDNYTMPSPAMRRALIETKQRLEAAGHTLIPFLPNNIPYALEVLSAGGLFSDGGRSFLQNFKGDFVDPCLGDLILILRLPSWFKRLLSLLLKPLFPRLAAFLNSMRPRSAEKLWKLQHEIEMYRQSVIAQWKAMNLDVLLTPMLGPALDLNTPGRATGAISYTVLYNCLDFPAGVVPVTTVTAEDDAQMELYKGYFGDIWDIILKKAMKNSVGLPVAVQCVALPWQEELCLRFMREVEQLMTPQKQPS
Summary of the method: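 Rat brain membranes were incubated with [¹⁴C]AEA in 50 mM Tris-HCl pH 9 for 30 min at 37 °C. Released [¹⁴C]ethanolamine in the aqueous phase was counted by scintillation after CHCl₃/CH₃OH 2/1 extraction. IC50 was the concentration giving 50% inhibition.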

[6] = target: T1, Transient receptor potential cation channel subfamily A member 1; experiment: Antagonist activity at rat TRPA1 receptor expressed in HEK293 cells assessed as inhibition of allyl isothiocyanate-induced intracellular Ca2+ elevation incubated for 5 mins prior to allyl isothiocyanate-stimulation by spectrofluorimetric analysis; format: cell-based; summary of the method: as §2
[7] = target: T2, Transient receptor potential cation channel subfamily V member 1; experiment: Agonist activity at human TRPV1 receptor expressed in HEK293 cells assessed as increase in intracellular Ca2+ concentration by spectrofluorimetric analysis; format: cell-based; summary of the method: as §1

Row | SMILES | EC50 [1] | Efficacy [2] | IC50 [3] | Efficacy [4] | IC50 (Monoglyceride lipase) | IC50 [5] | IC50 [6] | EC50 [7]
1 | CN(C)C(=O)n1nnnc1Cc1ccc(-c2ccc(O)cc2)cc1 | 21.7 µM | 40.5% | > 100 µM | < 10% | > 1 µM | 0.0167 µM | > 100 µM | –
2 | Cc1ccc(-c2ccc(Cc3nnnn3C(=O)N(C)C)cc2)cc1 | 19.7 µM | 388% | > 100 µM | 28% | > 1 µM | 0.0071 µM | 15.9 µM | 22.5 µM
3 | CN(C)C(=O)n1nnnc1Cc1ccc(-c2ccc(CO)cc2)cc1 | 24.2 µM | 58.7% | > 100 µM | < 10% | > 1 µM | 0.0374 µM | 52.6 µM | –
4 | CC(=O)c1cccc(-c2ccc(Cc3nnnn3C(=O)N(C)C)cc2)c1 | – | < 10% | > 100 µM | < 10% | > 1 µM | 0.0147 µM | > 100 µM | –
5 | CN(C)C(=O)n1nnc(Cc2ccc(-c3ccc(CO)cc3)cc2)n1 | 24.4 µM | 67.3% | > 100 µM | < 10% | – | 0.0075 µM | 70.6 µM | –
6 | COC(=O)c1cccc(-c2ccc(Cc3nnnn3C(=O)N(C)C)cc2)c1 | – | < 10% | > 100 µM | < 10% | > 1 µM | 0.0121 µM | 99.8 µM | –
7 | Cc1ccccc1-c1ccc(Cc2nnn(C(=O)N(C)C)n2)cc1 | 15.9 µM | 202% | > 100 µM | < 10% | – | 0.0517 µM | 18.9 µM | –
8 | COC(=O)c1cccc(-c2ccc(Cc3nnn(C(=O)N(C)C)n3)cc2)c1 | – | < 10% | > 100 µM | < 10% | – | 0.0123 µM | 91.2 µM | –
9 | CN(C)C(=O)n1nnc(Cc2ccc(-c3ccccc3O)cc2)n1 | 53.3 µM | 445% | > 100 µM | < 10% | – | 0.0402 µM | 28 µM | –
10 | CN(C)C(=O)n1nnnc1Cc1ccc(-c2cccc(C(N)=O)c2)cc1 | 50.1 µM | 30.7% | > 100 µM | 21.3% | > 1 µM | 0.011 µM | > 100 µM | 32.3 µM
11 | CN(C)C(=O)n1nnc(Cc2ccc(-c3ccc(O)cc3)cc2)n1 | 14.6 µM | 109% | > 100 µM | < 10% | – | 0.0054 µM | 30.2 µM | –
12 | CN(C)C(=O)n1nnnc1Cc1ccc(-c2ccccc2O)cc1 | 59.7 µM | 228% | > 100 µM | < 10% | > 1 µM | 0.0156 µM | > 100 µM | –
13 | CN(C)C(=O)n1nnnc1Cc1ccc(-c2cccc(CO)c2)cc1 | – | < 10% | > 100 µM | < 10% | – | 0.0106 µM | > 100 µM | –
14 | CN(C)C(=O)n1nnnc1Cc1ccc(-c2ccccc2)cc1 | 26.9 µM | 101% | > 100 µM | < 10% | – | – | 49.4 µM | –
15 | Cc1ccccc1-c1ccc(Cc2nnnn2C(=O)N(C)C)cc1 | 48.7 µM | 349% | > 100 µM | < 10% | > 1 µM | 0.0355 µM | 45.2 µM | –
16 | CN(C)C(=O)n1nnc(Cc2ccc(-c3cccc(CO)c3)cc2)n1 | – | < 10% | > 100 µM | < 10% | – | 0.0107 µM | > 100 µM | –
17 | CC(=O)c1cccc(-c2ccc(Cc3nnn(C(=O)N(C)C)n3)cc2)c1 | – | < 10% | > 100 µM | < 10% | – | 0.0342 µM | 97.2 µM | –

The next molecules have a lower IC50 [3] than those just listed; values first:

Row | EC50 [1] | Efficacy [2] | IC50 [3] | Efficacy [4] | IC50 (Monoglyceride lipase) | IC50 [5] | IC50 [6] | EC50 [7] | SMILES
18 | – | < 10% | 47.6 µM | 15.9% | – | 0.0116 µM | 92.1 µM | 1.7 µM | CN(CCCCc1ccccc1)C(=O)n1nnc(Cc2ccc(-c3ccccc3)cc2)n1
19 | 26.8 µM | 35.7% | 67.4 µM | 20% | – | 0.003 µM | > 100 µM | 25 µM | CN(C)C(=O)n1nnnc1Cc1ccc(-c2cccc(O)c2)cc1
20 | 4.9 µM | 84.7% | 18.3 µM | 45.6% | > 1 µM | 0.725 µM | 14.9 µM | 13.4 µM | CN(C(=O)n1nnnc1Cc1ccc(-c2ccccc2)cc1)C1CCCCC1
21 | 20.1 µM | 89.9% | 7.1 µM | 45.7% | > 1 µM | 0.0213 µM | 83.7 µM | 1.5 µM | CN(CCCCc1ccccc1)C(=O)n1nnnc1Cc1ccc(-c2ccccc2)cc1
22 | 20.1 µM | 186% | 31.3 µM | 14.5% | – | – | 11.2 µM | 5 µM | CN(C)C(=O)n1nnc(Cc2ccc(-c3ccccc3)cc2)n1
23 | – | < 10% | 4.5 µM | 36.1% | – | 0.0169 µM | 24.3 µM | 11.9 µM | CN(Cc1ccc2ccccc2c1)C(=O)n1nnc(Cc2ccc(-c3ccccc3)cc2)n1
24 | 13.5 µM | 53.9% | 7.6 µM | 34.1% | > 1 µM | 0.0867 µM | 15 µM | 2.5 µM | CN(Cc1ccc2ccccc2c1)C(=O)n1nnnc1Cc1ccc(-c2ccccc2)cc1
25 | 3.7 µM | 130% | 7.4 µM | 66.7% | – | 0.0681 µM | 21.5 µM | 1.8 µM | O=C(N1CCCCC1)n1nnc(Cc2ccc(-c3ccccc3)cc2)n1
26 | 10.3 µM | 275% | 20.6 µM | 33.3% | – | 0.0462 µM | 10.5 µM | 4.8 µM | Cc1ccc(-c2ccc(Cc3nnn(C(=O)N(C)C)n3)cc2)cc1
27 | 15 µM | 187% | 78.9 µM | < 10% | – | 0.0485 µM | 17.8 µM | – | Cc1cccc(-c2ccc(Cc3nnn(C(=O)N(C)C)n3)cc2)c1
28 | – | < 10% | 91.8 µM | < 10% | – | 0.0071 µM | 83.1 µM | – | CN(C)C(=O)n1nnc(Cc2ccc(-c3cccc(C(N)=O)c3)cc2)n1
29 | 6.5 µM | 106% | 22.6 µM | 67.4% | > 1 µM | 0.0382 µM | 12.5 µM | 5.9 µM | O=C(N1CCCCC1)n1nnnc1Cc1ccc(-c2ccccc2)cc1
